Test results from ChEMBL document CHEMBL3124793, “Discovery of spirofused piperazine and diazepane amides as selective histamine-3 antagonists with in vivo efficacy in a mouse model of cognition” (J Med Chem, 2014).
The source made the active and inactive calls.

How the values were obtained:
Histamine H3 receptor [1] = target: T1, Histamine H3 receptor (Homo sapiens, UniProt Q9Y5N1); test: Displacement of [3H]-N-alpha-methylhistamine from human histamine H3 receptor expressed in CHOK1 cells after 1.5 hrs by scintillation proximity assay; type: cell-based, CHO-K1
Summary of the method: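 Human H3R-CHO-K1 membranes incubated 1.5 h with test compound and [3H]-N-α-methylhistamine in SPA format; nonspecific binding defined with 10 μM imetit; bead-bound radioligand counted. Average of n > 2, standard error <50%.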

Histamine H3 receptor [2] = target: T1, Histamine H3 receptor; test: Antagonist activity at human histamine H3 receptor long form expressed in CHOK1 cells assessed as inhibition of R-alpha-methylhistamine-induced [35S]GTPgammaS binding after 3 hrs by scintillation proximity assay; type: functional, cell-based, CHO-K1
Summary of the method: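 Membranes from CHO-K1 cells stably expressing human H3R long form (445 aa) incubated 3 h with test compound, 25 nM R-α-methylhistamine, 10 μM GDP, 0.2 nM [35S]GTPγS and WGA PVT SPA beads; bead-bound [35S]GTPγS counted by scintillation. Average of n > 2, standard error <20%.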

[3] = target: Histamine H2 receptor (Homo sapiens) (UniProt P25021); test: Activity at histamine H2 receptor (unknown origin) at 10 uM relative to control
Summary of the method: (§1)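 Single-concentration binding at 10 μM against a panel of off-targets, run by an outside testing laboratory; activity judged against each assay's defined criteria.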

[4] = target: Phosphodiesterase 4 (Homo sapiens) (UniProt P27815+Q08499+Q07343+Q08493); test: Activity at PDE4 (unknown origin) at 10 uM relative to control; type: protein assay; summary of the method: as §1
[5] = target: D(2) dopamine receptor (Homo sapiens) (UniProt P14416); test: Activity at dopamine D2 receptor (unknown origin) at 10 uM relative to control; summary of the method: as §1
[6] = Half life in rat at 3 umol/kg, iv; type: ADME, organism-based; details: in vivo
Summary of the method: (§2)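 IV dosing in male fasted rats, doses in μmol/kg; mean Vss, half-life and clearance derived; number of rats per compound reported.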

[7] = Plasma clearance in Sprague-Dawley rat; type: ADME, organism-based; details: read-out: AUC
[8] = Intrinsic clearance in rat liver microsomes; type: ADME; details: read-out: CLH
Rattus norvegicus [9] = organism: Rattus norvegicus; test: Inhibition of rat sigma-2 receptor at 10 uM relative to control
Summary of the method: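 Radioligand binding screen within a 144-receptor secondary pharmacology panel, run at a single 10 μM test concentration. The response is expressed as percent activity. Activity was judged against each assay's own defined criteria.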

[10] = Induction of phospholipidosis in mouse I-13.35 cells by EthD-2 staining-based assay; type: cell-based
[11] = Percentage unbound in rat plasma; type: ADME, cell-free
Summary of the method: (§3)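 Plasma protein binding in human or rat plasma, expressed as percent free.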

[12] = Plasma concentration in Sprague-Dawley rat at 3 umol/kg, iv after 1 hr; type: ADME, organism-based
Summary of the method: (§4)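 3 μmol/kg IV; plasma, brain and CSF sampled at 1 h, n = 4; brain not corrected for ~2–3% vascular contamination; nonspecific binding during CSF sampling not evaluated; mean with standard deviation.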

[13] = target: Histamine H4 receptor (Homo sapiens) (UniProt Q9H3N8); test: Activity at histamine H4 receptor (unknown origin) at 10 uM relative to control; summary of the method: as §1
[14] = target: Histamine H1 receptor (Homo sapiens) (UniProt P35367); test: Activity at histamine H1 receptor (unknown origin) at 10 uM relative to control; summary of the method: as §1
[15] = Drug uptake in Sprague-Dawley rat CSF at 3 umol/kg, iv after 1 hr; type: ADME, organism-based, Cerebrospinal fluid; details: read-out: Drug uptake; summary of the method: as §4
Rattus norvegicus [16] = test: […] clearance in rat at 3 umol/kg, iv; type: ADME, organism-based; details: in vivo; summary of the method: as §2
[17] = Apparent permeability from apical to basolateral side in MDCK cells; type: ADME, cell-based, Canis lupus familiaris; details: dog
Summary of the method: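 MDCK monolayers; A-to-B Papp in 1 × 10⁻⁶ cm/s; efflux taken as ratio of A-to-B Papp over B-to-A Papp.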

[18] = target: Sodium-dependent noradrenaline transporter (Homo sapiens) (UniProt P23975); test: Activity at NET (unknown origin) at 10 uM relative to control; summary of the method: as §1
[19] = Equilibrium solubility of the compound at pH 7.4; type: physicochemical; details: buffer
[20] = Drug recovery in Sprague-Dawley rat urine at 3 umol/kg, iv after 24 hrs; type: ADME, organism-based; details: read-out: Drug recovery
[21] = target: T2, 5-hydroxytryptamine receptor 1A (Homo sapiens) (UniProt P08908); test: Activity at 5-HT1A receptor (unknown origin) at 10 uM relative to control; summary of the method: as §1
T2 sequence (whole entry): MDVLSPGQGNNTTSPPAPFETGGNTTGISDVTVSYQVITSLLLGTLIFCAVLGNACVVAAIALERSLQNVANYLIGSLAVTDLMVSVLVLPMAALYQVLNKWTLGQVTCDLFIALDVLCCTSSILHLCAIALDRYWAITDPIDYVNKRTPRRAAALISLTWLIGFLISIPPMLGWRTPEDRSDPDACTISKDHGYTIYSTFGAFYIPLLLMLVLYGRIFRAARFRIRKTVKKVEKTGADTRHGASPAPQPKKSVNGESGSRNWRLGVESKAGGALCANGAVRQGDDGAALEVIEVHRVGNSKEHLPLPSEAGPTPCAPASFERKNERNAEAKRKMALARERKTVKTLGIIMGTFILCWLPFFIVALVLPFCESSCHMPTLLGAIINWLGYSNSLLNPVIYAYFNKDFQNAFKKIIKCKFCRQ

[22] = Volume of distribution at steady state in rat at 3 umol/kg, iv; type: ADME, organism-based; details: in vivo, read-out: Vdss
Summary of the method: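 Male fasted rats given a single IV dose. Volume of distribution taken as the mean from plasma sampling after the IV dose. Animals per compound: 1 to 7.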

[23] = target: T3, Muscarinic acetylcholine receptor M2 (Homo sapiens) (UniProt P08172); test: Activity at muscarinic M2 receptor (unknown origin) at 10 uM relative to control; summary of the method: as §1
T3 sequence (whole entry): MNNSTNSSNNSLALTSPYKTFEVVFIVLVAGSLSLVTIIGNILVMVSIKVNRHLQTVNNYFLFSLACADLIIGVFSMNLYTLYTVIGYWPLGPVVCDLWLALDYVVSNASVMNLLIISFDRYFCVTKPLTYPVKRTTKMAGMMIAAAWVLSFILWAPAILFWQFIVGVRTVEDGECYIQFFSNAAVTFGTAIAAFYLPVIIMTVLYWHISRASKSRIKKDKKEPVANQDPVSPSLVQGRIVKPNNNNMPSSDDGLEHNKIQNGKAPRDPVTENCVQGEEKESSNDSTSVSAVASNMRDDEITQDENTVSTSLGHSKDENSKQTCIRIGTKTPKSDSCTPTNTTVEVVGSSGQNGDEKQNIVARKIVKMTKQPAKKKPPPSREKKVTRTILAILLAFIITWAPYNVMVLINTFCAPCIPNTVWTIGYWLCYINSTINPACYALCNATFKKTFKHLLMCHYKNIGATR

Homo sapiens [24] = organism: Homo sapiens; test: Activity at nicotinic acetylcholine receptor (unknown origin) at 10 uM relative to control; summary of the method: as §1
Salmonella typhimurium = test: Genotoxicity in Salmonella typhimurium by Ames test; type: toxicity, organism-based; details: salmonella enterica subsp. enterica serovar typhimurium
Homo sapiens [25] = organism: Homo sapiens; test: Activity at GABA receptor (unknown origin) at 10 uM relative to control; summary of the method: as §1
[26] = Cmax in Sprague-Dawley rat 3 umol/kg, po; type: ADME, organism-based; parameters: dose 3 umol/kg, route oral; details: in vivo
[27] = target: Adenosine receptor A2a (Homo sapiens) (UniProt P29274); test: Activity at adenosine A2a receptor (unknown origin) at 10 uM relative to control; summary of the method: as §1
[28] = Tmax in Sprague-Dawley rat 3 umol/kg, po; type: ADME, organism-based; details: in vivo
[29] = Intrinsic clearance in human liver microsomes; type: ADME; details: read-out: CLH
Summary of the method: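 Human liver microsomal clearance, expressed as μL/min/mg.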

[30] = Apparent half life in Sprague-Dawley rat; type: ADME, organism-based; details: in vivo, read-out: t1/2(app) (converted)
[31] = Octanol-water partition coefficient, log D of the compound by shake flask HPLC analysis; type: physicochemical
Summary of the method: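 logD between octanol and water by shake-flask with HPLC analysis.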

Brain = test: Drug uptake in Sprague-Dawley rat brain at 3 umol/kg, iv after 1 hr; type: ADME, organism-based; details: in vivo; summary of the method: as §4
[32] = Oral bioavailability in Sprague-Dawley rat 3 umol/kg; type: ADME, organism-based; details: in vivo
Mus musculus = test: Cognitive enhancing effect in CF-1 mouse at 1 to 10 mg/kg, sc administered 60 mins prior to acquisition phase by novel object exploration test; type: functional, organism-based
Summary of the method: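 Male CF-1 mice given 1, 3 or 10 mg/kg s.c. 60 min before acquisition with two identical objects; one object then swapped for a novel one; mice re-tested 15 min later. Novel/familiar interaction ratio (50% = no preference) from manual scoring; mean ± SD; ANOVA with Newman–Keuls post hoc.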

[33] = Half life in rat at 2.4 umol/kg, iv; type: ADME, organism-based; details: in vivo; summary of the method: as §2
[34] = Percentage unbound in human plasma; type: ADME, cell-free; summary of the method: as §3
Rattus norvegicus [35] = test: […] clearance in rat at 2.4 umol/kg, iv; type: ADME, organism-based; details: in vivo; summary of the method: as §2
[36] = Volume of distribution at steady state in rat at 2.4 umol/kg, iv; type: ADME, organism-based; details: in vivo, read-out: Vdss; summary of the method: as §2

T1 sequence (Q9Y5N1 whole entry): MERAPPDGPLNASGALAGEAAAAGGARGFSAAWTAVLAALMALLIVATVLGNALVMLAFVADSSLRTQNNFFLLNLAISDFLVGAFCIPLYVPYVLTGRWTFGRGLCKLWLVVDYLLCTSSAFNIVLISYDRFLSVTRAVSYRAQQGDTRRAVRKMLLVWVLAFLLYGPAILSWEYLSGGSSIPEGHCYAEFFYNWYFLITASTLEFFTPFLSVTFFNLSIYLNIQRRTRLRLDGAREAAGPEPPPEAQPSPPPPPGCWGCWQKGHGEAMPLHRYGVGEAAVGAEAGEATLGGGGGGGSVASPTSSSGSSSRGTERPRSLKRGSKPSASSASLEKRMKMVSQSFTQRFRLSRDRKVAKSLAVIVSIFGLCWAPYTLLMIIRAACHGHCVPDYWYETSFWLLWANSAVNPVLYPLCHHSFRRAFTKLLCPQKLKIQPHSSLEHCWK
Sequence of Histamine H4 receptor (Homo sapiens) (Q9H3N8 whole entry): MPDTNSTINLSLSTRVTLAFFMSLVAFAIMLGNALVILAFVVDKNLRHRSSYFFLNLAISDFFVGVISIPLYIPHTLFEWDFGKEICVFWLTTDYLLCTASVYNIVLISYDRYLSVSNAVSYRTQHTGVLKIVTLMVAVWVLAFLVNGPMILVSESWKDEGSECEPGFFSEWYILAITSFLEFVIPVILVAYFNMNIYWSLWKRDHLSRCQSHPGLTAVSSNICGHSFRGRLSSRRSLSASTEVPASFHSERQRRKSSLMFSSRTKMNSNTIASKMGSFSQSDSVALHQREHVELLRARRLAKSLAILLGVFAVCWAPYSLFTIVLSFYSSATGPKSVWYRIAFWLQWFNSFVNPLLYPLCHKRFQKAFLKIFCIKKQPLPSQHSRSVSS
Sequence of Adenosine receptor A2a (Homo sapiens) (P29274 whole entry): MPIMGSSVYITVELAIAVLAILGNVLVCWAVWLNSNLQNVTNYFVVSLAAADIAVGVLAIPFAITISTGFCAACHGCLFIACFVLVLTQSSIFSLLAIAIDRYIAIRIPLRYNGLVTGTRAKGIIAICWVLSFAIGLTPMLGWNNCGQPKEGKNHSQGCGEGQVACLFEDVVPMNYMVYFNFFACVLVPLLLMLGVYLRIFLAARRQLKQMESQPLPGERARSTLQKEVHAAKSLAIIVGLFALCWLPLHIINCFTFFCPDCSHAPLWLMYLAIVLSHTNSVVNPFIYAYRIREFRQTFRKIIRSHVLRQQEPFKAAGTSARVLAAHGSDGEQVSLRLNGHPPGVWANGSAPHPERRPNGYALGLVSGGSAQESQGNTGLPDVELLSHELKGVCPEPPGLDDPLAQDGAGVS
Sequence of D(2) dopamine receptor (Homo sapiens) (P14416 whole entry): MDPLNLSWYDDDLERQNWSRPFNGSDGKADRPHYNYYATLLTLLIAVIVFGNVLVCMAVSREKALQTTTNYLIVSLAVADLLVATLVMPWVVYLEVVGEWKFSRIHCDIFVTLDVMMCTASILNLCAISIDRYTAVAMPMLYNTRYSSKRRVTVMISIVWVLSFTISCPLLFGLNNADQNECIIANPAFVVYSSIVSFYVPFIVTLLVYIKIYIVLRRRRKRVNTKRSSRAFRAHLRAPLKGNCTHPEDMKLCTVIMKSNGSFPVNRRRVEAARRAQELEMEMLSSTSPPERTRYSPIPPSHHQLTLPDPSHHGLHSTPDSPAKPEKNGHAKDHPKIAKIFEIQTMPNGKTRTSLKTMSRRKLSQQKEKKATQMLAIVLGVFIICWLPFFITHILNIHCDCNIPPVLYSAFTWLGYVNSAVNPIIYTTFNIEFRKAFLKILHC
Sequence of Sodium-dependent noradrenaline transporter (Homo sapiens) (P23975 whole entry): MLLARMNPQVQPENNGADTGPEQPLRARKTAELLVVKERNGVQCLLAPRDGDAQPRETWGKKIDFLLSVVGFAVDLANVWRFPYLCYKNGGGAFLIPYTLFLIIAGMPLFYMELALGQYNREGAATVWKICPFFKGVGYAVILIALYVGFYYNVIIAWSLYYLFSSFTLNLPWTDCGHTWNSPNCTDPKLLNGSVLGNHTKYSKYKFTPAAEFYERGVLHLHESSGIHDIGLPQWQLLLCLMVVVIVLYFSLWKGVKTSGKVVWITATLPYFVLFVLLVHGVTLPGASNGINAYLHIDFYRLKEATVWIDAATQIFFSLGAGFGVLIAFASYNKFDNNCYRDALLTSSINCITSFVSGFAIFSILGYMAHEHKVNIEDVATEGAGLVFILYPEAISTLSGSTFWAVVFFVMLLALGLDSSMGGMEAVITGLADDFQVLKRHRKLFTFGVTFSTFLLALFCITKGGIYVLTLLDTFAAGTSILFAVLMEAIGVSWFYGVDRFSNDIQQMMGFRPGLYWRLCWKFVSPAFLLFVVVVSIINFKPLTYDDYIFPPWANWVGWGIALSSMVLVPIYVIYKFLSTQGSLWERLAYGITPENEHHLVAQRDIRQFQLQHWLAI
Sequence of Histamine H1 receptor (Homo sapiens) (P35367 whole entry): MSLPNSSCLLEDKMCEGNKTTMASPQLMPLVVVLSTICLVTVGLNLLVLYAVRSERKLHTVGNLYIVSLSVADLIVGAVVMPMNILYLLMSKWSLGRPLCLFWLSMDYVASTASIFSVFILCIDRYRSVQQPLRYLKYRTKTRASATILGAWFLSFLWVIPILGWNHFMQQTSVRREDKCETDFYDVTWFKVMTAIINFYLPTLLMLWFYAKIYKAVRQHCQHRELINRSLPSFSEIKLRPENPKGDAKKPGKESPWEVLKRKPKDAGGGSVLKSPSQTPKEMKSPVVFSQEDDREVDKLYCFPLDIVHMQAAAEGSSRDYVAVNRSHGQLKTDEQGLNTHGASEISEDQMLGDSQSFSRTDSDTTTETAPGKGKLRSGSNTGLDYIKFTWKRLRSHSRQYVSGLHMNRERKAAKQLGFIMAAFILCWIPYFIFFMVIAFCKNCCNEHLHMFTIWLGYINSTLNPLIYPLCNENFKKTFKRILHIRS
Sequence of Histamine H2 receptor (Homo sapiens) (P25021 whole entry): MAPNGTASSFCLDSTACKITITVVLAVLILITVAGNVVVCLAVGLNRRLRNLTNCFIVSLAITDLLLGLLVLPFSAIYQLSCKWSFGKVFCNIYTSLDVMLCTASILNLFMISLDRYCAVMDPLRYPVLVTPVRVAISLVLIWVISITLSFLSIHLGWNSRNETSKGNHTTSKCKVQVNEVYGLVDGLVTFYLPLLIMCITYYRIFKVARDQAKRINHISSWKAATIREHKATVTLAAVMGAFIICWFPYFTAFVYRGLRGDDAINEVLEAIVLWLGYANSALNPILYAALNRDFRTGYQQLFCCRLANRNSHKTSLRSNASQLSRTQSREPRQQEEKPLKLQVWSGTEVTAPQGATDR

For `CC(C)N1CCN(C(=O)[C@H]2CC23CCN(C2CCOCC2)CC3)CC1`, the Ki (Histamine H3 receptor [1]) was 0.8 nM, the IC50 (Histamine H3 receptor [2]) was 8.3 nM and the Activity [3] was > 10%. For the same molecule, the Activity [4] was > 10%, the Activity [5] was > 10% and the half-life [6] was 25.3 h. The clearance [7] was 53 mL/min/kg, the microsomal CLint [8] was 7 µL/min/mg and the inhibition (Rattus norvegicus [9]) was 62%. For the same molecule, the EC50 [10] was > 300000 nM, the fraction unbound [11] was 0.87 and the concentration at 1 h [12] was 180 nM. The Activity [13] was > 10%, the Activity [14] was > 10% and the concentration at 1 h [15] was 34 nM. The CL (Rattus norvegicus [16]) was 16.4 mL/min/kg, the Papp A→B [17] was 13 ×10⁻⁶ cm/s and the Activity [18] was > 10%. For the same molecule, the solubility thermodynamic [19] was > 500 µM, the dose excreted at 24 h [20] was 14% and the Activity [21] was > 10%. The Vd [22] was 34.6 L/kg, the Activity [23] was > 10% and the Activity (Homo sapiens [24]) was > 10%. For the same molecule, the Activity (Salmonella typhimurium) was “Non-toxic”, the Activity (Homo sapiens [25]) was > 10% and the Cmax [26] was 71 nM. The Activity [27] was > 10%, the Tmax [28] was 6 h and the microsomal CLint [29] was < 4 µL/min/mg. The half-life [30] was 15 h, the logD [31] was -0.26 and the Drug uptake (Brain) was 540 nmol/kg. The bioavailability [32] was 99% and the Activity (Mus musculus) was “Active”.

For `O=C(C1CC2(CCN(C3CCOCC3)CC2)C1)N1CCN(C2CCC2)CC1`, the IC50 (Histamine H3 receptor [2]) was 1.9 nM, the Activity [4] was > 10% and the Activity [5] was > 10%. For the same molecule, the microsomal CLint [8] was < 4 µL/min/mg, the Activity [13] was > 10% and the half-life [33] was 14.2 h. For the same molecule, the Activity [14] was > 10%, the fraction unbound [34] was 0.51 and the Papp A→B [17] was 5.1 ×10⁻⁶ cm/s. For the same molecule, the Activity [18] was > 10%, the solubility thermodynamic [19] was > 500 µM and the Activity [21] was > 10%. For the same molecule, the CL (Rattus norvegicus [35]) was 81.2 mL/min/kg, the Activity [23] was > 10% and the Activity (Homo sapiens [24]) was > 10%. The Activity (Homo sapiens [25]) was > 10%, the Vd [36] was 74 L/kg and the Activity [27] was > 10%. For the same molecule, the microsomal CLint [29] was < 4 µL/min/mg.
